# Laboratory results reported in paper PMC4184708 (Pharmacology Research & Perspectives, 2014).
# How the values were obtained:
# [1] = Pharmacokinetics of acetaminophen; format: in vivo, male Sprague–Dawley rats; conditions: rats
# [2] = Acetaminophen deconvolution profiles and rate of gastric emptying; format: in vivo, male Sprague–Dawley rats; conditions: rats, deconvolution profile, after 30 min
# [3] = Pharmacokinetics of vigabatrin after iv or oral administration to rats; format: in vivo, male Sprague–Dawley rats
# [4] = tested on: Caco-2 cell monolayers; experiment: Transepithelial apical to basolateral; format: in vitro ADME, human; conditions: Caco-2 monolayers, NaCl-reduced HBSS versus HBSS
# Method in brief: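 Caco-2 cells (passages 10–18) were seeded at 8.9·10^4 cells cm−2 on 1.12 cm2 polycarbonate inserts (0.4 μm) and run 20 days post seeding, with TEER monitored. 1.0 mmol/L test compound was applied apically, alone or with amino acid or dipeptide inhibitors (35.0–152.5 mmol/L) in NaCl-reduced HBSS (mannitol to 270–310 mOsmol L−1), or with low fat infant formula 150 mg mL−1 in water. Controls were in HBSS and NaCl-reduced HBSS.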
# [5] = tested on: Caco-2 cells; experiment: Apical vigabatrin uptake in Caco-2 cells; format: in vitro ADME, human
# Method in brief: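 Caco-2 cells (passages 10–18) were seeded at 8.9·10^4 cells cm−2 in 24-well plates and used 6 days post seeding. Low fat infant formula: 150 mg mL−1 was incubated 15 min at 37°C, centrifuged 15 min at 18000g and 4°C, and the supernatant was re-spun to remove lipids. Uptake rate is in nmol min−1 cm−2; n = 3–4.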
# [6] = Absorption rate constant; format: in vivo, male Sprague–Dawley rats; conditions: rats
# [7] = Paracellular flux: A–B transport of [14C]-mannitol across Caco-2 cell monolayers; format: in vitro ADME; conditions: human
# [8] = rats, vigabatrin 1.0 mg kg^−1 PO, formulation 1, dietary component none
# [9] = rats, vigabatrin 1.0 mg kg^−1 PO, formulation 5, with Sar 200 mg kg^−1
# [10] = rats, vigabatrin 1.0 mg kg^−1 PO, formulation 6, with BCH 200 mg kg^−1
# [11] = rats, vigabatrin 10 mg kg^−1 PO, formulation 7, dietary component none
# [12] = rats, vigabatrin 10 mg kg^−1 PO, formulation 10, with Sar 200 mg kg^−1
# [13] = oral coadministration with 120 mg kg^−1 acetaminophen
compound,measurement,setting,value
CC(=O)Nc1ccc(O)cc1 [acetaminophen],AUC(0-inf),"[1]; male, Sprague-Dawley, rat, plasma, iv, 120 mg/kg, AUC0–∞, acetaminophen 120 mg kg^−1 iv, formulation 00, dietary component none",155000 ± 4000 ng·h/mL
same,k el,"[1]; male, Sprague-Dawley, rat, plasma, iv, 120 mg/kg, ke, acetaminophen 120 mg kg^−1 iv, formulation 00, dietary component none",0.000306 s⁻¹
same,Fabs,"[1]; acetaminophen 120 mg kg^−1 iv, formulation 00, dietary component none",100 ± 3%
same,cumulative fraction of acetaminophen absorbed,[2],about 90%
C=CC(N)CCC(=O)O (stereo not drawn) [vigabatrin],clearance,"[3]; male, Sprague-Dawley, rat, plasma, iv, 1 mg/kg",7.1 mL/min/kg
same,AUC(0-inf),"[3]; male, Sprague-Dawley, rat, plasma, po, 10 mg/kg, AUC0–∞, rats, vigabatrin 10 mg kg^−1 PO, formulation 7, dietary component none",17800 ± 808 ng·h/mL
same,Cmax,"[3]; male, Sprague-Dawley, rat, plasma, po, 10 mg/kg, Cmax, rats, vigabatrin 10 mg kg^−1 PO, formulation 7, dietary component none",13600 ± 953 ng/mL
same,k el,"[3]; male, Sprague-Dawley, rat, plasma, po, 10 mg/kg, ke, rats, vigabatrin 10 mg kg^−1 PO, formulation 7, dietary component none",0.000194 s⁻¹
same,Tmax,"[3]; male, Sprague-Dawley, rat, plasma, po, 10 mg/kg, tmax, median [Q1, Q3], rats, vigabatrin 10 mg kg^−1 PO, formulation 7, dietary component none",19.8 min
same,time of maximal plasma concentration (Cmax) after oral administration,"[3]; rats, oral administration of 1.0 or 10.0 mg kg^−1 vigabatrin",0.25 to 0.33 h
same,CL,[3]; [8],9.68 ± 0.5 mL/min/kg
same,Fabs,[3]; [8],72 ± 4%
same,CL,[3]; [9],9.53 ± 0.383 mL/min/kg
same,Fabs,[3]; [9],73 ± 3%
same,CL,[3]; [10],9.13 ± 0.333 mL/min/kg
same,Fabs,[3]; [10],76 ± 3%
same,Fabs,"[3]; rats, vigabatrin 1.0 mg kg^−1 iv, formulation 0, dietary component none",100%
same,CL,[3]; [11],9.45 ± 0.4 mL/min/kg
same,Fabs,[3]; [11],74 ± 3%
same,CL,[3]; [12],10.6 ± 0.533 mL/min/kg
same,Fabs,[3]; [12],66 ± 3%
same,transport of vigabatrin in the apical to basolateral direction,[4],unaffected
same,apical vigabatrin uptake rate,"[5]; apical pH 6.0, control",1.01 ± 0.11 nmol min^−1 cm^−2
same,apical vigabatrin uptake rate,"[5]; apical pH 6.0, in the presence of Gly-Gly",0.48 ± 0.07 nmol min^−1 cm^−2
same,apical vigabatrin uptake rate,"[5]; apical pH 6.0, in the presence of low fat infant formula",0.53 ± 0.09 nmol min^−1 cm^−2
same,apical vigabatrin uptake rate,"[5]; apical pH 7.4, control",0.31 ± 0.04 nmol min^−1 cm^−2
same,apical vigabatrin uptake rate,"[5]; apical pH 7.4, in the presence of Gly-Gly",0.25 ± 0.03 nmol min^−1 cm^−2
same,apical vigabatrin uptake rate,"[5]; apical pH 7.4, in the presence of low fat infant formula",0.28 ± 0.06 nmol min^−1 cm^−2
same,ka,"[6]; vigabatrin 1 mg kg^−1, DC fitted to eq. 9, with Low fat milk",5.2 ± 0.3
same,ka,"[6]; vigabatrin 1 mg kg^−1, DC fitted to eq. 9, with Milk",5.3 ± 0.9
same,ka,"[6]; vigabatrin 1 mg kg^−1, DC fitted to eq. 9, with Sar",2.9 ± 0.2
same,ka,"[6]; vigabatrin 1 mg kg^−1, PC fitted to eq. 10, with Low fat milk",2.6 ± 0.1
same,ka,"[6]; vigabatrin 1 mg kg^−1, PC fitted to eq. 10, with Milk",2.8 ± 0.3
same,ka,"[6]; vigabatrin 1 mg kg^−1, PC fitted to eq. 10, with Sar",1.6 ± 0.1
same,ka,"[6]; vigabatrin 1 mg kg^−1, deconvolution curve (DC) fitted to eq. 9, Control",7.9 ± 1.9
same,ka,"[6]; vigabatrin 10 mg kg^−1, DC fitted to eq. 9, with Low fat milk",5.0 ± 0.3
same,ka,"[6]; vigabatrin 10 mg kg^−1, DC fitted to eq. 9, with Milk",4.1 ± 0.5
same,ka,"[6]; vigabatrin 10 mg kg^−1, DC fitted to eq. 9, with Sar",3.2 ± 0.2
same,ka,"[6]; vigabatrin 10 mg kg^−1, PC fitted to eq. 10, with Low fat milk",2.6 ± 0.1
same,ka,"[6]; vigabatrin 10 mg kg^−1, PC fitted to eq. 10, with Milk",2.6 ± 0.3
same,ka,"[6]; vigabatrin 10 mg kg^−1, PC fitted to eq. 10, with Sar",1.7 ± 0.1
same,ka,"[6]; vigabatrin 10 mg kg^−1, deconvolution curve (DC) fitted to eq. 9, Control",8.1 ± 2.3
"CNCC(=O)O [Sar, sarcosine]",effect on Cmax of acetaminophen,[1]; [13],did not alter
same,effect on tmax of acetaminophen,[1]; [13],did not alter
same,effect on tmax of vigabatrin,"[3]; rats, oral coadministration with 1.0 and 10.0 mg kg^−1 vigabatrin",significant prolonging effect
same,effect on Cmax of vigabatrin,"[3]; rats, oral coadministration with vigabatrin",significantly decreased
"OC[C@@H](O)[C@@H](O)[C@H](O)[C@H](O)CO [mannitol, D-[1-^14C]-mannitol]",Papp,[7],0.16 ×10⁻⁶ cm/s
"NC1(C(=O)O)CC2CCC1C2 (stereo not drawn) [BCH, 2-amino-2-norbornanecarboxylic acid]",effect on the pharmacokinetic parameters of vigabatrin absorption,"[3]; rats, oral administration of 1.0 mg kg^−1 vigabatrin",did not significantly alter
